# Experiments:
# Vero [1] = assay: Inhibition of Tomioka strain of herpes simplex virus( Tomioka strain of HSV-1) by quantitative CPE reduction assay in vero cells; format: functional, cell-based, Human alphaherpesvirus 1
# Method in brief: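 Vero cells in EMEM with 2% FBS, 3-fold compound dilutions, infected with HSV-1 Tomioka at about 100 TCID50 per well. After 3 days at 37 °C in 5% CO2, cells stained with neutral red for 45 min. Dye eluted in pH 4.2 citrate-ethanol, A550 read. Cell control set to 100% and blank to 0%; IC50 is the concentration giving 50% OD. Quadruplicate.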
# Vero [2] = assay: Cytotoxic concentration to uninfected vero cells; format: functional, Chlorocebus sabaeus
# Method in brief: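 Uninfected Vero cells were run through the same neutral red dye-uptake method as the antiviral test: 3-fold dilutions in EMEM with 2% FBS, 3 days at 37 °C in 5% CO2, A550 read. CC50 is the concentration giving 50% of the cell-control OD. Quadruplicate.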
# HFF [3] = assay: Inhibitory activity against DM625 strain of zoster virus(VZV) by plaque reduction assay in HFF cells; format: functional, cell-based; details: Homo sapiens
# HFF [4] = assay: Selectivity index is the ratio between IC50 (Anti-VZV Activity (DM625 in HFF Cells)) and minimum cytotoxic concentration (against HFF cells) values of the compound; format: functional
# CCRF-CEM [5] = assay: Inhibitory activity against 1RF strain of HIV-1 by plaque reduction assay in CEM cells; format: functional, cell-based
# Method in brief: (§1)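 CEM cells pregrown in RPMI 1640 with 10% FCS; HIV-1 RF strain, 32-100 CCID50 units per 0.1 mL, added together with test compound. Incubated 7 days at 37 °C in 5% CO2. CPE inhibition read by MTT dye uptake; IC50 derived. Triplicate.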
# HFF [6] = assay: Minimum cytotoxic concentration against uninfected HFF cells; format: functional, Homo sapiens
# Method in brief: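 Uninfected HFF cells under MEM with 2% FBS in 0.25% agarose overlay with test compound, 5 days at 37 °C in 5% CO2. Examined microscopically for gross morphologic changes, then treated with MTT and 30% SDS; highest concentration 320 μg/mL. Value is the minimum concentration giving morphologic change. Triplicate.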
# CCRF-CEM [7] = assay: Cytotoxic concentration against uninfected CEM cells; format: functional, Homo sapiens
# Method in brief: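 Uninfected CEM cells in RPMI 1640 with 10% FCS, exposed to test compound for 7 days at 37 °C in 5% CO2. Cytotoxicity measured by MTT dye uptake and expressed as CC25. Triplicate.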
# CCRF-CEM [8] = assay: compound tested for anti-HIV-1 activity by plaque reduction assay against HIV-1 in CEM cells; format: functional; details: Homo sapiens; method in brief: as §1
# CCRF-CEM [9] = assay: compound tested for inhibitory activity by plaque reduction assay against HIV-1 in CEM cells; format: functional, cell-based; details: Homo sapiens
# CCRF-CEM [10] = assay: Compound tested for inhibitory activity by plaque reduction assay against HIV-1RF strain in CEM cells; format: functional, cell-based; details: Homo sapiens; method in brief: as §1
# [11] = Chlorocebus sabaeus, Vero, read-out: IC50
# [12] = Chlorocebus sabaeus, Vero, read-out: CC50
# [13] = Homo sapiens, CCRF-CEM, read-out: IC50
smiles,measurement,setting,value
Nc1ncc2ncn(CC3(CO)CC3CO)c2n1 (stereo not drawn),IC50,Vero [1]; [11],30 µg/mL
same,CC50,Vero [2]; [12],> 500 µg/mL
Nc1nc(O)c2ncn(C[C@@]3(CO)C[C@@H]3CO)c2n1 (stereo in doubt; 3),IC50,Vero [1]; vero,0.046 µg/mL
same,CC50,Vero [2],530 µg/mL
Nc1nc(O)c2ncn(C[C@@]3(CO)C[C@@H]3CO)c2n1 (stereo in doubt; 3b),IC50,Vero [1]; vero,2.2 µg/mL
same,CC50,Vero [2]; [12],> 500 µg/mL
Nc1nc(O)c2ncn(C[C@@]3(CO)C[C@H]3CO)c2n1,IC50,HFF [3],19.4 µg/mL
same,SI,HFF [4],16
same,IC50,CCRF-CEM [5]; [13],> 100 µg/mL
same,IC50,Vero [1]; [11],10 µg/mL
same,MTC,HFF [6],320 µg/mL
same,CC25,CCRF-CEM [7],>100 µg/mL
same,CC50,Vero [2]; [12],> 500 µg/mL
Nc1ccn(C[C@]2(CO)C[C@H]2CO)c(=O)n1,IC50,CCRF-CEM [5]; [13],> 100 µg/mL
same,IC50,Vero [1]; [11],> 500 µg/mL
same,CC25,CCRF-CEM [7],>100 µg/mL
same,CC50,Vero [2]; [12],> 500 µg/mL
Cc1cn(C[C@]2(CO)C[C@@H]2CO)c(=O)[nH]c1=O (stereo in doubt; 41a),IC50,CCRF-CEM [5]; ccrf-cem,> 100 µg/mL
same,IC50,Vero [1]; [11],> 500 µg/mL
same,CC25,CCRF-CEM [7],>100 µg/mL
same,CC50,Vero [2]; [12],> 500 µg/mL
Cc1cn(C/C(=C\CO)CO)c(=O)[nH]c1=O,IC50,CCRF-CEM [5]; [13],> 100 µg/mL
same,IC50,Vero [1]; [11],> 500 µg/mL
same,CC25,CCRF-CEM [7],>100 µg/mL
same,CC50,Vero [2]; [12],> 500 µg/mL
Nc1nc(O)c2ncn(C/C(=C\CO)CO)c2n1,IC50,HFF [3],3.2 µg/mL
same,SI,HFF [4],100
same,IC50,CCRF-CEM [5]; [13],> 100 µg/mL
same,IC50,Vero [1]; [11],4.2 µg/mL
same,MTC,HFF [6],320 µg/mL
same,CC25,CCRF-CEM [7],>100 µg/mL
same,CC50,Vero [2]; [12],> 500 µg/mL
Nc1nc(O)c2ncn(C[C@@]3(CO)O[C@@H]3CO)c2n1,IC50,Vero [1]; [11],> 500 µg/mL
same,CC50,Vero [2]; [12],> 500 µg/mL
Cc1cn(C/C(=C/CO)CO)c(=O)[nH]c1=O,IC50,CCRF-CEM [5]; [13],> 100 µg/mL
same,IC50,Vero [1]; [11],> 500 µg/mL
same,CC25,CCRF-CEM [7],>100 µg/mL
same,CC50,Vero [2]; [12],> 500 µg/mL
Nc1ccn(C[C@]2(CO)C[C@@H]2CO)c(=O)n1,IC50,CCRF-CEM [5]; [13],23.7 µg/mL
same,IC50,Vero [1]; [11],120 µg/mL
same,CC25,CCRF-CEM [7],>100 µg/mL
same,CC50,Vero [2]; [12],> 500 µg/mL
Nc1ncnc2c1ncn2C/C(=C/CO)CO,IC50,CCRF-CEM [5]; [13],> 100 µg/mL
same,IC50,Vero [1]; [11],> 500 µg/mL
same,CC25,CCRF-CEM [7],>100 µg/mL
same,CC50,Vero [2]; [12],260 µg/mL
Nc1ncnc2c1ncn2C[C@]1(CO)C[C@@H]1CO,IC50,HFF [3],19.8 µg/mL
same,SI,HFF [4],16
same,IC50,CCRF-CEM [5]; [13],> 100 µg/mL
same,IC50,Vero [1]; [11],47 µg/mL
same,MTC,HFF [6],320
same,CC25,CCRF-CEM [7],19.8 µg/mL
same,CC50,Vero [2]; [12],120 µg/mL
Nc1nc(O)c2ncn(C[C@]3(CO)C[C@H]3CO)c2n1,IC50,HFF [3],0.2 µg/mL
same,SI,HFF [4],1600
same,IC50,CCRF-CEM [5]; [13],> 100 µg/mL
same,IC50,Vero [1]; [11],0.02 µg/mL
same,MTC,HFF [6],320 µg/mL
same,CC25,CCRF-CEM [7],>100 µg/mL
same,CC50,Vero [2]; [12],240 µg/mL
OC[C@H]1C[C@@]1(CO)Cn1cnc2c(O)ncnc21,IC50,CCRF-CEM [5]; [13],20.1 µg/mL
same,IC50,Vero [1]; [11],> 500 µg/mL
same,CC25,CCRF-CEM [7],>100 µg/mL
same,CC50,Vero [2]; [12],> 500 µg/mL
Nc1nc(O)c2ncn(CC3[C@H](CO)[C@H]3CO)c2n1 (stereo partly drawn),IC50,HFF [3],240 µg/mL
same,SI,HFF [4],1.3
same,IC50,Vero [1]; [11],> 500 µg/mL
same,MTC,HFF [6],320 µg/mL
same,CC50,Vero [2]; [12],> 500 µg/mL
OC[C@@H]1C[C@@]1(CO)Cn1cnc2c(O)ncnc21,IC50,CCRF-CEM [5]; [13],25.7 µg/mL
same,IC50,Vero [1]; [11],> 500 µg/mL
same,CC25,CCRF-CEM [7],>100 µg/mL
same,CC50,Vero [2]; [12],> 500 µg/mL
Nc1nc(O)c2ncn(C/C(=C/CO)CO)c2n1,IC50,HFF [3],52.8 µg/mL
same,SI,HFF [4],>6.1
same,IC50,CCRF-CEM [5]; [13],> 100 µg/mL
same,IC50,Vero [1]; [11],4.2 µg/mL
same,MTC,HFF [6],>320 µg/mL
same,CC25,CCRF-CEM [7],>100 µg/mL
same,CC50,Vero [2]; [12],> 500 µg/mL
Cc1cn([C@H]2C[C@H](N=[N+]=[N-])[C@@H](CO)O2)c(=O)[nH]c1=O [ZIDOVUDINE],CC25,CCRF-CEM [8],35.6 µg/mL
same,IC50,CCRF-CEM [9],0.003 µg/mL
Nc1nc(N)c2ncn(CC3(CO)CC3CO)c2n1 (stereo not drawn),IC50,CCRF-CEM [5]; [13],32.1 µg/mL
same,IC50,Vero [1]; [11],29 µg/mL
same,CC25,CCRF-CEM [7],>100 µg/mL
same,CC50,Vero [2]; [12],> 500 µg/mL
Nc1ncnc2c1ncn2C/C(=C\CO)CO,IC50,CCRF-CEM [10],> 100 µg/mL
same,IC50,Vero [1]; [11],> 500 µg/mL
same,CC25,CCRF-CEM [7],>100 µg/mL
same,CC50,Vero [2]; [12],260 µg/mL
Nc1nc2c(ncn2COCCO)c(=O)[nH]1 [ACYCLOVIR],IC50,Vero [1]; [11],0.81 µg/mL
same,MTC,HFF [6],> 320 µg/mL
same,CC50,Vero [2]; [12],820 µg/mL
Nc1nc(O)c2ncn(CC3[C@@H](CO)[C@H]3CO)c2n1 (stereo partly drawn),IC50,Vero [1]; [11],> 500 µg/mL
same,CC50,Vero [2]; [12],> 500 µg/mL
Nc1nc(O)c2ncn(C[C@@]3(CO)O[C@H]3CO)c2n1,IC50,Vero [1]; [11],14 µg/mL
same,CC50,Vero [2]; [12],> 500 µg/mL
Cc1cn(C[C@]2(CO)C[C@@H]2CO)c(=O)[nH]c1=O (stereo in doubt; 41b),IC50,CCRF-CEM [5]; ccrf-cem,3.2 µg/mL

# Source: ChEMBL document CHEMBL1131329, “Synthesis and antiviral activity of novel acyclic nucleosides: discovery of a cyclopropyl nucleoside with potent inhibitory activity against herpesviruses” (J Med Chem, 1998)
